Experiments:
[1] = biological target: T1, Cannabinoid receptor 1 (Homo sapiens, UniProt P21554); assay: biochemical; type: cell-based, CHO
[2] = biological target: Cannabinoid receptor 2 (Homo sapiens) (UniProt P34972); assay: Displacement of [3H]CP-55940 from human CB2 receptor expressed in CHO cells at 10 uM; type: cell-based
In short: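 Competition binding on membranes of cells expressing hCB2 (40 µg per tube) with [3H]-CP-55940 (1 nM) at 30 °C for 1 h. Buffer: 50 mM Tris-HCl, 3 mM MgCl2, 1 mM EDTA, 0.5% BSA, pH 7.4. DMSO stocks diluted 100× into buffer. Nonspecific binding defined with 10 µM HU-210. Bound label collected by filtration on PEI-pretreated GF/B filters and counted by scintillation. Run at least in triplicate.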

[3] = biological target: T1, Cannabinoid receptor 1; assay: Activity at human CB1 receptor by [35S]GTP-gamma-S binding stimulation assay; type: functional
[4] = biological target: T1, Cannabinoid receptor 1; conditions: at 10 µM

Chain of Cannabinoid receptor 2 (Homo sapiens) (P34972 whole entry): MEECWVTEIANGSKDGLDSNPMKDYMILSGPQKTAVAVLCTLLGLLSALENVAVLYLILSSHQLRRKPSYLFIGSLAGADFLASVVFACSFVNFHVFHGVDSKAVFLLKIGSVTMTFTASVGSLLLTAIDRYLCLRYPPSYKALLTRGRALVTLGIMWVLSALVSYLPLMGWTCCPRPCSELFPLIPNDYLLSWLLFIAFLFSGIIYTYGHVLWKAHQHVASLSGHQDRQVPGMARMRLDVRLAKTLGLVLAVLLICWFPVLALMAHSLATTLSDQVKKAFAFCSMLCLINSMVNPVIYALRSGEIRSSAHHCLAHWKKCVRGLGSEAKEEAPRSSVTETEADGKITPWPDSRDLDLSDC
T1 sequence (P21554 whole entry): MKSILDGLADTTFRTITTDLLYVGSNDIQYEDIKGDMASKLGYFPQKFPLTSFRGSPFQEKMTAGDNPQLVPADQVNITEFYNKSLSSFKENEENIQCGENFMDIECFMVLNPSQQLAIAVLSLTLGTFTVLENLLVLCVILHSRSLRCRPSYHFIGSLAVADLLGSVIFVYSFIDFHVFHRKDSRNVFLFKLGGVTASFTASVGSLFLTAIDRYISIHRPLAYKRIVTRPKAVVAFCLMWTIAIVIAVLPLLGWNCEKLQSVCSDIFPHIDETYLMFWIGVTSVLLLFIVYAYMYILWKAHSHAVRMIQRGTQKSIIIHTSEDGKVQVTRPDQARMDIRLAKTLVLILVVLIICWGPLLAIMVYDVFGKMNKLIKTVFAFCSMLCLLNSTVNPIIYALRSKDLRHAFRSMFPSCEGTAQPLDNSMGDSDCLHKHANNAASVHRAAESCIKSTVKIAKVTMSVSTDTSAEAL

For `O=C1N(c2ccccc2)C(=S)NC1(c1ccc(Br)cc1)c1ccc(Br)cc1`, the Ki [1] was 3.45 µM (antagonist) and the Activity [2] was less than 20%.

With `O=C1NC(c2ccc(Br)cc2)(c2ccc(Br)cc2)C(=O)N1c1ccccc1` the Activity [2] was less than 20%.

For `O=C1NC(c2ccccc2)(c2ccccc2)C(=O)N1c1ccc(Br)cc1`, the Activity [2] was less than 20%.

In the case of `S=C(Nc1ccc(Cl)cc1)NC(c1ccc(Br)cc1)c1ccc(Br)cc1`, the Ki [1] is reported as 1.5 µM (antagonist), the Activity [2] is reported as 29% and the EC50 [3] is reported as 1.25 µM (inverse agonist). It also gave an Emax ([4]; filed as inverse agonist) of -61%.

With `O=C(Nc1ccc(Br)cc1)NC(c1ccccc1)c1ccccc1` the Activity [2] was less than 20%.

With `O=C1NC(c2ccc(F)cc2)(c2ccc(F)cc2)C(=O)N1c1ccccc1` the Activity [2] was less than 20%.

`O=C(Nc1ccc(I)cc1)NC(c1ccccc1)c1ccccc1` was tested, and the Activity [2] was less than 10%.

For `O=C(Nc1ccccc1F)NC(c1ccccc1)c1ccccc1`, the Activity [2] was less than 10%.

With `S=C(Nc1ccccc1)NC(c1ccc(Br)cc1)c1ccc(Br)cc1` the Ki [1] was 1.8 µM (antagonist) and the Activity [2] was 29%.

`S=C(Nc1ccccc1)NC(c1ccc(Cl)cc1)c1ccc(Cl)cc1` was tested, and the Ki [1] was 2.9 µM (antagonist) and the Activity [2] was 23%.

Compound `O=C(Nc1ccc(Cl)cc1)NC(c1ccccc1)c1ccccc1` has an Activity [2] of less than 20%.

With `O=C(Nc1ccccc1)NC(c1ccc(Cl)cc1)c1ccc(Cl)cc1` the Ki [1] was 7.05 µM (antagonist) and the Activity [2] was 23%.

For `O=C(Nc1ccccc1)NC(c1ccc(F)cc1)c1ccc(F)cc1`, the Activity [2] was less than 10%.

`O=C(Nc1ccc(Br)cc1)NC(c1ccc(Cl)cc1)c1ccc(Cl)cc1` was tested, and the Ki [1] was 1.25 µM (antagonist), the Activity [2] was 29% and the EC50 [3] was 0.7 µM (inverse agonist). It also gave an Emax ([4]; filed as inverse agonist) of -66%.

Work on `O=C1NC(c2ccccc2)(c2ccccc2)C(=O)N1c1ccccc1` yielded an Activity [2] of less than 20%.

With `O=C(Nc1ccc(Br)cc1)NC(c1ccc(I)cc1)c1ccc(I)cc1` the Ki [1] was 0.75 µM (antagonist) and the Activity [2] was 19%.

With `O=C1N(c2ccc(Cl)cc2)C(=S)NC1(c1ccc(Br)cc1)c1ccc(Br)cc1` the Ki [1] was 2.75 µM (antagonist) and the Activity [2] was less than 20%.

Work on `CCCCCCc1ccc(NC(=O)NC(c2ccc(Br)cc2)c2ccc(Br)cc2)cc1` yielded an Activity [2] of less than 20%.

For `O=C(Nc1ccc(I)cc1)NC(c1ccc(Br)cc1)c1ccc(Br)cc1`, the Activity [2] was 34%.

In the case of `O=C(Nc1ccc(Cl)cc1)NC(c1ccc(Br)cc1)c1ccc(Br)cc1`, the Ki [1] is reported as 0.65 µM (antagonist), the Activity [2] is reported as 31% and the EC50 [3] is reported as 0.45 µM (inverse agonist). For the same compound, the Emax ([4]; filed as inverse agonist) was -72%.

`O=C(Nc1ccc(F)cc1)NC(c1ccccc1)c1ccccc1` showed an Activity [2] of less than 10%.

`O=C(Nc1ccccc1)NC(c1ccccc1)c1ccccc1` showed an Activity [2] of less than 10%.

Work on `CCCCCCc1ccc(NC(=O)NC(c2ccccc2)c2ccccc2)cc1` yielded an Activity [2] of 24%.

With `O=C(Nc1ccc(Br)cc1)NC(c1ccc(Br)cc1)c1ccc(Br)cc1` the Ki [1] was 0.5 µM (antagonist), the Activity [2] was 22% and the EC50 [3] was 0.5 µM (inverse agonist). For the same compound, the Emax ([4]; filed as inverse agonist) was -61%.

In the case of `O=C(Nc1ccc(Cl)cc1)NC(c1ccc(Cl)cc1)c1ccc(Cl)cc1`, the Ki [1] is reported as 1.1 µM (antagonist), the Activity [2] is reported as 24% and the EC50 [3] is reported as 1.05 µM (inverse agonist). It also gave an Emax ([4]; filed as inverse agonist) of -74%.

With `COc1ccc(NC(=O)NC(c2ccccc2)c2ccccc2)cc1` the Activity [2] was less than 20%.

In the case of `CCCCCCC(C)(C)c1cc(O)c2c(c1)OC(C)(C)[C@H]1CC=C(CO)C[C@H]21` [DEXANABINOL], the Ki [1] is reported as 0.019 µM (antagonist), the EC50 [3] is reported as 0.0006 µM (inverse agonist) and the Emax ([4]; filed as agonist) is reported as 200%.

`O=C(Nc1ccc(CO)cc1)NC(c1ccc(Br)cc1)c1ccc(Br)cc1` showed an Activity [2] of less than 20%.

For `O=C(Nc1ccccc1)NC(c1ccc(Br)cc1)c1ccc(Br)cc1`, the Ki [1] was 2.9 µM (antagonist) and the Activity [2] was 38%.

With `S=C(Nc1ccc(Cl)cc1)NC(c1ccc(Cl)cc1)c1ccc(Cl)cc1` the Ki [1] was 1.9 µM (antagonist) and the Activity [2] was 23%.

Reference: ChEMBL document CHEMBL1140299, “1-Benzhydryl-3-phenylurea and 1-benzhydryl-3-phenylthiourea derivatives: new templates among the CB1 cannabinoid receptor inverse agonists” (J Med Chem, 2005)
